ChEMBL document CHEMBL1125563, “Selective, centrally acting serotonin 5-HT2 antagonists. 1. 2- and 6-substituted 1-phenyl-3-(4-piperidinyl)-1H-indoles” (J Med Chem, 1992)

Columns and labels:
[1] = molecular target: T1, Adrenergic receptor alpha-1 (Rattus norvegicus, UniProt P15823+P23944+P43140); assay: Displacement of [3H]prazosin from Alpha-1 adrenergic receptor of whole rat brain membranes; type: cell membranes, Membrane
T1 sequence (P15823 whole entry): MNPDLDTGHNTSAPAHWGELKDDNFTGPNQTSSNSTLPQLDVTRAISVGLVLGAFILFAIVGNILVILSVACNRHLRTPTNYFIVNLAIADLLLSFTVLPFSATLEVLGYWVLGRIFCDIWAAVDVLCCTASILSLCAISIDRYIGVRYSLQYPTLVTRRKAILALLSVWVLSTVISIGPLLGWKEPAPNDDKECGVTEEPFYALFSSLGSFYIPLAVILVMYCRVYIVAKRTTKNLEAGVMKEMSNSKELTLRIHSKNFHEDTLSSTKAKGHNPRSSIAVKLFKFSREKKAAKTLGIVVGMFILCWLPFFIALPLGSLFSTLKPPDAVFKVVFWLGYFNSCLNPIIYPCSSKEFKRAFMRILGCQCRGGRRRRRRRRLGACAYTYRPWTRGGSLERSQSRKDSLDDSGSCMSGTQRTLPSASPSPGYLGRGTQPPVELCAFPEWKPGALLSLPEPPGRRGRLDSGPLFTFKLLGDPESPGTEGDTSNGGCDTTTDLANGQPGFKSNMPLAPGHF
T1 sequence (P23944 whole entry): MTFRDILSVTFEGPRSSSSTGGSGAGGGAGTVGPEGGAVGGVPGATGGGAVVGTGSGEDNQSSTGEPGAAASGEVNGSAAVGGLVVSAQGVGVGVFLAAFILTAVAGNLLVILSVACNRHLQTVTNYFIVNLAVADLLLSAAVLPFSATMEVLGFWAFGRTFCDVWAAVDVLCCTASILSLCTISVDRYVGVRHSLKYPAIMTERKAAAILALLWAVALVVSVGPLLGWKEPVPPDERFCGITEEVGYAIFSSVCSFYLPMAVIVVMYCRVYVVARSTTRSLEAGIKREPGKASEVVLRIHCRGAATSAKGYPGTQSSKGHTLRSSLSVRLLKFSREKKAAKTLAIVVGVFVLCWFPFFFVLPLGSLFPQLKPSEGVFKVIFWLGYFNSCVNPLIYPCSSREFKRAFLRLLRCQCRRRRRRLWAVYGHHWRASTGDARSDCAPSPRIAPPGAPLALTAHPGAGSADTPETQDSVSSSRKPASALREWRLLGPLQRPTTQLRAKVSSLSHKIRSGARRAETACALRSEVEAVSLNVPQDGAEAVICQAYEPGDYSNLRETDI
T1 sequence (P43140 whole entry): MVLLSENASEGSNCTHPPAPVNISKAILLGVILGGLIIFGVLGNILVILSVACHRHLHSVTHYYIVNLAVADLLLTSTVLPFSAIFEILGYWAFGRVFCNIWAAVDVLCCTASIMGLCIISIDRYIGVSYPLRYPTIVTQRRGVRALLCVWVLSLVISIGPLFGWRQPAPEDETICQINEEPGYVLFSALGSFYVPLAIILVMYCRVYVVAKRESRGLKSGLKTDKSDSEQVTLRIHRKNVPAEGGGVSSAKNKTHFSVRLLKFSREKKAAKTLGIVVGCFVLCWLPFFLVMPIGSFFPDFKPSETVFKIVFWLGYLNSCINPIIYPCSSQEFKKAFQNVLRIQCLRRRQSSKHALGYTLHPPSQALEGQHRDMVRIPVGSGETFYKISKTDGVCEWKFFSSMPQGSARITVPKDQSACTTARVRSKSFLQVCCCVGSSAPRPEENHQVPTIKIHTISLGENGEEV
Method in brief: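 α1 adrenoceptor binding measured as displacement of [3H]prazosin from whole rat brain membranes. Five test-drug concentrations spanning three decades in triplicate, two full curves; IC50 from log concentration-effect curves, logarithmic mean of at least two determinations.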

Rattus norvegicus [2] = assay: Compound was evaluated for the inhibition of quipazine-induced head twitches after 2 h (administered subcutaneously); type: functional; details: sc
Rattus norvegicus [3] = assay: Compound was evaluated for the inhibition of quipazine-induced head twitches after 24 hr (administered subcutaneously); type: functional; details: sc
[4] = molecular target: Serotonin 2 (5-HT2) receptor (Rattus norvegicus, UniProt P30994+P08909+P14842); assay: Displacement of [3H]ketanserin from 5-hydroxytryptamine 2 receptor from rat cortical membranes.; type: cell membranes, Membrane
Method in brief: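 [3H]ketanserin displacement from rat cortical membranes (5-HT2). Five concentrations across three decades in triplicate, two full curves; IC50 estimated on a log-concentration scale, given as logarithmic mean of at least two determinations.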

D(2) dopamine receptor = D(2) dopamine receptor (Rattus norvegicus, UniProt P61169); assay: Displacement of [3H]-spiperone from Dopamine receptor D2 from rat striatal membranes; type: cell membranes, Membrane
Sequence of D(2) dopamine receptor (P61169 whole entry): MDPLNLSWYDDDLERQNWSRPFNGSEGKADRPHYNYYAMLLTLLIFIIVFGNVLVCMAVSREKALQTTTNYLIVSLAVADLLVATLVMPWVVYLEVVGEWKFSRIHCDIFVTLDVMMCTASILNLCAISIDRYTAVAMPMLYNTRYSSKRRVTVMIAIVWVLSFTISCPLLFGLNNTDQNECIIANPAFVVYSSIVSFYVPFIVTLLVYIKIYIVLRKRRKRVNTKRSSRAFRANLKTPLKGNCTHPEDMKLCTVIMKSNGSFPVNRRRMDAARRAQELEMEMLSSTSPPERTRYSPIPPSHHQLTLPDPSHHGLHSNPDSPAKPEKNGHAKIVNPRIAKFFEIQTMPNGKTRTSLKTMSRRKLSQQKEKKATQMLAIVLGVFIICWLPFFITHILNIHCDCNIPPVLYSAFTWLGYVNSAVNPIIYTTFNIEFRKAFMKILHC
Method in brief: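 [3H]spiperone displacement from rat striatal membranes (D2). Five test-drug concentrations over three decades, in triplicate, two full curves; IC50 from log concentration-effect curves, reported as logarithmic mean of at least two determinations.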

Mus musculus [5] = species on record: Mus musculus; assay: Compound was evaluated for the inhibition of isolation-induced aggression at a threshold of 180 seconds; type: functional
Method in brief: (§1)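 Isolated male NMRI mice (3 weeks) trained to attack a nonaggressive intruder of the same strain; only mice with attack latency <25 s included. Pretested just before dosing and 2 h after sc test substance; observation maximum 180 s; at least eight mice per dose.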

Mus musculus [6] = species on record: Mus musculus; assay: Compound was evaluated for the inhibition of isolation-induced aggression at a threshold of, 90 seconds; type: functional; method in brief: as §1
Rattus norvegicus [7] = assay: Compound was evaluated for the inhibition of quipazine-induced head twitches after 2 h (administered subcutaneously); 0.11-0.29; type: functional; details: sc
Rattus norvegicus [8] = assay: Compound was evaluated for the inhibition of quipazine-induced head twitches after 24 hr (administered perorally); 0.014-0.074; type: functional; details: po
Rattus norvegicus [9] = assay: Compound was evaluated for the inhibition of pergolide-induced reactions after 2 hr (administered subcutaneously); type: functional; details: sc
Method in brief: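 Male Wistar rats with unilateral 6-OHDA lesions; test drug sc 2 h before pergolide (0.05 µmol/kg sc) to induce contralateral circling. Effect of each dose expressed as percent of mean of control sessions 1 week before and 1 week after, per rat; at least four rats per dose; ED50 by log-probit analysis.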

Rattus norvegicus [10] = assay: Compound was evaluated for the inhibition of quipazine-induced head twitches after 24 h (administered subcutaneously); 0.0042-0.061; details: sc
Mus musculus [11] = species on record: Mus musculus; assay: Compound was evaluated for the inhibition of isolation-induced aggression at a threshold of,90 seconds; type: functional; method in brief: as §1
Rattus norvegicus [12] = assay: Compound was evaluated for the inhibition of quipazine-induced head twitches after 2 hr (administered subcutaneously); 0.018-0.096; type: functional; details: sc
Rattus norvegicus [13] = assay: Compound was evaluated for the inhibition of quipazine-induced head twitches after 24 hr (administered subcutaneously); 0.010-0.12; type: functional; details: sc
Rattus norvegicus [14] = assay: Compound was evaluated for the inhibition of quipazine-induced head twitches after 24 h (administered perorally); 0.056-0.22; type: functional; details: po
Rattus norvegicus [15] = assay: Compound was evaluated for the inhibition of quipazine-induced head twitches after 2 hr (administered subcutaneously); 0.010-0.24; type: functional; details: sc
Rattus norvegicus [16] = assay: Compound was evaluated for the inhibition of quipazine-induced head twitches after 24 hr (administered subcutaneously); 0.0027-0.031; type: functional; details: sc
Rattus norvegicus [17] = assay: Compound was evaluated for the inhibition of quipazine-induced head twitches after 24 hr (administered perorally); 0.010-0.048; type: functional; details: po

IC50 [1] [nM]	IC50 [4] [nM]	IC50 (D(2) dopamine receptor) [nM]	SMILES	also measured
730	16	–	CC(C)c1ccc2c(C3CCN(CCN4CCN(C(C)C)C4=O)CC3)cn(-c3ccc(F)cc3)c2c1	ED50 (Rattus norvegicus [2]): > 0.54 µmol/kg; ED50 (Rattus norvegicus [3]): > 4.3 µmol/kg
250	18	2600	CC(C)c1ccc2c(C3CCN(CCN4CCNC4=O)CC3)cn(-c3ccc(F)cc3)c2c1	–
24	0.82	–	Cc1ccc2c(C3CCN(CCN4CCNC4=O)CC3)cn(-c3ccc(F)cc3)c2c1	–
450	6	–	Cc1ccc2c(C3CCN(CCN4CCN(C(C)C)C4=O)CC3)cn(-c3ccc(Cl)cc3)c2c1	–
91	2.9	–	CC(C)N1CCN(CCN2CCC(c3cn(-c4ccc(F)cc4)c4cc(C(F)(F)F)ccc34)CC2)C1=O	–
26	2.2	74	CC(C)NC(=O)N(C)CCN1CCC(c2cn(-c3ccc(F)cc3)c3cc(Cl)ccc23)CC1	ED50 (Mus musculus [5]): > 21 µmol/kg; ED50 (Mus musculus [6]): > 21 µmol/kg; ED50 (Rattus norvegicus [7]): 0.18 µmol/kg; ED50 (Rattus norvegicus [8]): 0.032 µmol/kg; ED50 (Rattus norvegicus [9]): > 21 µmol/kg; ED50 (Rattus norvegicus [10]): 0.016 µmol/kg
85	1.6	–	Cc1ccc2c(C3CCN(CCN4CCN(C(C)C)C4=O)CC3)cn(-c3ccc(F)cc3)c2c1	ED50 (Mus musculus [5]): 7.3 µmol/kg; ED50 (Mus musculus [11]): 13 µmol/kg; ED50 (Rattus norvegicus [12]): 0.042 µmol/kg; ED50 (Rattus norvegicus [13]): 0.036 µmol/kg; ED50 (Rattus norvegicus [14]): 0.11 µmol/kg; ED50 (Rattus norvegicus [9]): > 18 µmol/kg
16	1.6	82	CNC(=O)N(C)CCN1CCC(c2cn(-c3ccc(F)cc3)c3cc(Cl)ccc23)CC1	ED50 (Mus musculus [5]): > 23 µmol/kg; ED50 (Mus musculus [6]): > 23 µmol/kg; ED50 (Rattus norvegicus [15]): 0.049 µmol/kg; ED50 (Rattus norvegicus [16]): 0.0092 µmol/kg; ED50 (Rattus norvegicus [9]): > 23 µmol/kg; ED50 (Rattus norvegicus [17]): 0.022 µmol/kg
76	1.8	–	Cc1ccc2c(C3CCN(CCNC(=O)NC(C)C)CC3)cn(-c3ccc(F)cc3)c2c1	–
27	60	590	Cc1ccc2c(C3CCN(CCN4CCN(C(C)C)C4=O)CC3)c[nH]c2c1	ED50 (Rattus norvegicus [2]): > 0.84 µmol/kg
120	3.7	–	CC(C)N1CCN(CCN2CCC(c3cn(-c4ccccc4F)c4cc(Cl)ccc34)CC2)C1=O	–
39	4.5	290	CC(C)N1CCN(CCN2CCC(c3cn(-c4ccccc4)c4cc(Cl)ccc34)CC2)C1=O	–
